The source of these data is ChEMBL document CHEMBL4017532, “Multifunctional Hybrid Compounds Derived from 2-(2,5-Dioxopyrrolidin-1-yl)-3-methoxypropanamides with Anticonvulsant and Antinociceptive Properties” (J Med Chem, 2017).

Structures are written as SMILES. The source made the active and inactive calls. The calls are words filed in the database; no cut-off is given here. Bounds are passed on as bounds.

In data set [1] the test system is Mus musculus. Briefly: Protection index, ratio of TD50 for neurotoxicity in ip dosed Albino Swiss CD-1 mouse to ED50 for ip dosed maximal electroshock induced seizure Albino Swiss CD-1 mouse. The method in brief:
(§1)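 Acute neurological toxicity after ip dosing (1% Tween 80 suspension) was assessed in the mouse chimney test. TD50 with 95% confidence limits was derived by probit analysis. Protective index is TD50 from the chimney test divided by ED50 from the MES, scPTZ or 6 Hz test.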

Data set [2] can be described thus: Neurotoxicity in ip dosed Albino Swiss CD-1 mouse assessed as induction of motor impairment measured up to 60 secs by chimney test. The conditions noted are these: in vivo. Type of data set: toxicity, organism-based. The method, boiled down:
as §1

For data set [3], the species on record is Rattus norvegicus. Briefly: Displacement of (-)-[3H](-)D 888 from L-type calcium channel verapamil binding site in rat cerebral cortex at 100 uM. The method in brief:
(§2)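 Radioligand binding was run as a contract service. Percent inhibition of specific labelled-ligand binding was measured at 100 μM test compound, or 200 μM for hERG.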

In data set [4] the test system is Mus musculus. The experiment in a line: Anticonvulsant activity in ip dosed Albino Swiss CD-1 mouse assessed as inhibition of pentylenetetrazole-induced seizures administered up to 2 hrs prior to PTZ induction measured at time to peak effect. The data set is classed as functional. The conditions noted are these: Swiss CD-1, ip.
The test system of data set [5] is Mus musculus. Briefly: Toxicity in Albino Swiss CD-1 mouse assessed as effect on spontaneous locomotar activity at 25 to 150 mg/kg, ip treated 30 mins prior to test. Conditions: in vivo, 0.5 h. Type of data set: organism-based. The method, boiled down:
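Male CD-1 mice were dosed ip at 25, 50, 100 or 150 mg/kg 30 min before testing and then placed singly in activity cages. Light-beam crossings were counted over 30 min in 10 min intervals.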

Data set [6] has as its target GABA-A receptor; alpha-1/beta-2/gamma-2 (Homo sapiens) (UniProt P14867+P47870+P18507). The experiment in a line: Displacement of [3H]muscimol from human GABAalpha1beta2gamma2 receptor expressed in CHO cells at 100 uM after 30 mins by liquid scintillation counting. Type of data set: cell-based. The method, boiled down:
as §2

The species named for data set [7] is Rattus norvegicus. The experiment in a line: Displacement of [3H]-batrachotoxinin from sodium channel site 2 in rat cerebral cortex at 100 uM after 60 mins by liquid scintillation spectroscopic method. The method, boiled down:
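Run commercially by an outside contract lab, with the compound tested at 100 μM. The read-out was percent inhibition of binding of the radiolabelled ligand, reported as compound binding.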

Data set [8] relates to Mus musculus. Briefly: Antinociceptive activity in Albino Swiss CD-1 mouse assessed as inhibition of capsaicin-induced nociception by measuring time spent licking injected paw administered ip 30 mins mins prior to capsaicin challenge measured for 5 mins. Type of data set: functional, organism-based. The method, boiled down:
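Mice (male CD-1, 18–25 g) were pretreated ip 30 min before intraplantar capsaicin. Doses were 25, 50 or 100 mg/kg, or 100, 150 or 200 mg/kg for the reference. Vehicle was 1% Tween 80 at 10 mL/kg. Duration of nociceptive response was scored over 5 min after injection. Data are mean ± SEM of 8–10 mice, by one-way ANOVA with Dunnett's test against vehicle.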

Another data set deals with Cytochrome P450 3A4 (Homo sapiens, UniProt P08684). Briefly: Inhibition of human CYP3A4 assessed as reduction in luciferin-PPXE conversion to D-luciferin at 12.5 to 25 uM by luminescence assay. Type of data set: ADME. The method, boiled down:
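P450-Glo luminescence assays used recombinant human CYP3A4 or CYP2D6 with conversion of luciferin-PPXE to D-luciferin. Ketoconazole (CYP3A4) and quinidine (CYP2D6) served as reference inhibitors.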

In data set [9] the test system is Mus musculus. The experiment in a line: Anticonvulsant activity in Albino Swiss CD-1 mouse assessed as protection against 6 Hz current-induced seizure at 100 mg/kg, ip pretreated up to 2 hrs followed by 6 Hz current induction for 3 secs relative to control. The data set is classed as functional.
For data set [10], the system named is Mus musculus. The experiment in a line: Anticonvulsant activity in Albino Swiss CD-1 mouse assessed as inhibition of pentylenetetrazole-induced seizures at 100 mg/kg, ip administered up to 0.5 hrs prior to PTZ induction measured after 30 mins relative to control. The data set is classed as functional. The arrangement: scale not given: the % may be the effect or the level left.

Data set [11] concerns Mus musculus. The experiment in a line: Protection index, ratio of TD50 for neurotoxicity in ip dosed Albino Swiss CD-1 mouse to ED50 for ip dosed Albino Swiss CD-1 mouse model of 6 Hz-induced siezures. The method, boiled down: as §1
The subject of data set [12] is Mus musculus. Briefly: Anticonvulsant activity in Albino Swiss CD-1 mouse assessed as protection against maximal electroshock-induced seizures by measuring time to peak effect at 100 mg/kg, ip pretreated up to 2 hrs followed by 50 Hz current induction for […]. The data set is classed as functional.
The species named for data set [13] is Rattus norvegicus. The experiment in a line: Displacement of [3H]nitrendipine from L-type calcium channel dihydropyridine binding site in rat cerebral cortex at 100 uM by liquid scintillation spectrometry. The method in brief:
as §2

Sequence of Cytochrome P450 3A4 (P08684 whole entry): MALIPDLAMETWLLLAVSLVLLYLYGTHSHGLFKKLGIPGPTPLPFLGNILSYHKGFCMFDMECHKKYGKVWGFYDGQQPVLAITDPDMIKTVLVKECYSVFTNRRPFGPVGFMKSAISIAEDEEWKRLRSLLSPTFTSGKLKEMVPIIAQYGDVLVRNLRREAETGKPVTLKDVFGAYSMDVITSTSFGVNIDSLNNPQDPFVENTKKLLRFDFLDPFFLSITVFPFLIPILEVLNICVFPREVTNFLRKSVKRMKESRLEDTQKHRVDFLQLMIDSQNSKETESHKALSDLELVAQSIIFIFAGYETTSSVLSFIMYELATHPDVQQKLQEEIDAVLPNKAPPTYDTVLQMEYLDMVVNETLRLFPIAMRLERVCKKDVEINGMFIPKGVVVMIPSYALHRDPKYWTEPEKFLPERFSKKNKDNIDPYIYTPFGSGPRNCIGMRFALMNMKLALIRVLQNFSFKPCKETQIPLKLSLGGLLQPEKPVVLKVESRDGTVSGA

On to `COCC(C(=O)N1CCN(c2ccc(C(F)(F)F)cc2)CC1)N1C(=O)CCC1=O` (centres undefined), for which the figures for the “Ratio TD50/ED50” value with Mus musculus [1] and in the data set on Mus musculus [11] were 1.9 - 2.5 and 5.8 - 8.9, respectively. Also, the TD50 at 1 min in data set [2] fell in the range of 156 to 199 mg/kg. Also, the inhibition result (in the data set filed under Rattus norvegicus [3]; in data set [6]; in the data set filed under Rattus norvegicus [7]; in the data set listed under Rattus norvegicus [13]) was “inactive” each time. Moreover, the ED50 in the data set with Mus musculus [4] came to 123 mg/kg. Further, the Activity result is “Non-Toxic” in the data set with Mus musculus [5], “<=75%” with Mus musculus [9] and 75% in the data set with Mus musculus [10]. In addition, in the data set on Mus musculus [8], the inhibition entry was “Dose-dependent effect”. Besides, the “inhibition (INH)” value at Cytochrome P450 3A4 was “Not Active”. For the same compound, the Time in the data set with Mus musculus [12] fell in the range of 0.25 to 1 h.
